Results on 86 compounds are retold here after PubChem BioAssay AID504490 (NMMLSC, 2011).

The campaign covered roughly 340,000 compounds. About 1,100 (0.32%) were called active. The full list was thinned out, with actives kept by preference. A number with no mark means an inactive call.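 Rule for the calls: active = inhibition above a set limit, near 3 SD of compounds lacking own fluorescence (cut at about 54% in these data); inactive = the rest.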

The assay relates to beta-arrestin 1 C-terminal peptide binding to AP2 beta2-adaptin appendage (human). Description: inhibitors of beta-arrestin/AP2 binding, primary screen, biochemical, GPCR trafficking, flow cytometry (AID 504490).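 Note: plate controls were DMSO wells for no effect and 5 µM unlabelled arrestin peptide for full effect.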 The conditions noted are these: FITC-arrestin peptide / GST-AP2 beads, at 10 µM, active compounds read high, AP2 beta2 appendage carries R879A mutation. The method, boiled down: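 System: GST-AP2 R879A glutathione beads; medium: PBS, Tween 20 0.05%, BSA 0.1%; reagent: fluorescein-tagged arrestin peptide at 50 nM final; schedule: pre-incubation 12 min, peptide binding 1 h, room temperature; detection: flow cytometry, FL1 (488/535 nm); read-out: inhibition as reduced fluorescein signal on beads, percent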
A general note: A flow cytometer gives signals particle by particle.
In general, inhibition refers to the change of the read-out against control, counted positive when it falls. Consider `COc1ccc(OCC(=O)NN2Cc3ccccc3C2=N)cc1`, for which the inhibition is 10.9%.

For `O=C(CNC(=O)c1ccc(Br)o1)Nc1ccccc1`, the inhibition was 7.78%.

In the case of `CCC(CC)c1nnc(NC(=O)c2nn(C)c(=O)c3ccccc23)s1`, the inhibition is -0.4%.

Take `COc1cc(Cl)ccc1OCc1cc(C(=O)N(C)CCc2c(C)n[nH]c2C)no1`: the inhibition was -14.3%.

As for `Cc1cccc(N2CCN(c3ccc(NC(=O)/C=C\C(=O)O)cc3)CC2)c1`, the inhibition was 15.9%.

For the compound `CCOc1ccccc1Nc1ccc(C(=O)O)cc1[N+](=O)[O-]`, the inhibition was 35.8%.

With `N#Cc1c(N)n(CCOC(=O)c2ccc(Cl)cc2)c2nc3ccccc3nc12`, the inhibition is 3.34%.

Consider `COc1cccc(CN2CCNC(=O)C2CC(=O)N(C)CCc2ccccn2)c1` (stereo unspecified), for which the inhibition was -2.95%.

Regarding `Brc1ccccc1C1Nc2cccc3cccc(c23)N1`, the inhibition is 56% (active).

Regarding `O=C(NCc1ccco1)c1cc2sccc2n1Cc1ccc(F)cc1`, the inhibition is 1.12%.

`Cn1c(N)c(C(=O)COC(=O)c2ccc3ccccc3c2)c(=O)n(C)c1=O`: the inhibition was 7.54%.

For `Cc1cccc(NC(=O)c2ccc([N+](=O)[O-])o2)c1`, the inhibition was 5.65%.

In the case of `CC(=O)Nc1ccc(S(=O)(=O)N2CCN(C(=O)c3ccccc3F)CC2)cc1`, the inhibition was -16.7%.

As for `Cc1cc(C)c(-c2c(O)c3ccccc3n(C)c2=O)c(C)c1`, the inhibition was 3.35%.

`CCOC(=O)N1CCN(C(=O)Cc2ccc(-n3c(=S)[nH]c4ccccc4c3=O)cc2)CC1`: the inhibition is -0.7%.

Regarding `CCCc1ccc(-c2csc(NC(=O)Cc3cccs3)n2)cc1`, the inhibition was 86.3% (active).

With `CCCCNC(=O)C1CCC(=O)N1CCc1ccccc1` (stereo unspecified), the inhibition is -2.64%.

With `Cc1ccc(C(=O)NC(C)c2ccccc2)cc1Br` (stereo unspecified), the inhibition was -2.36%.

`CC(=O)N1C(=O)/C(=C2\SC(=S)N(NC(=O)c3ccc(O)cc3)C2=O)c2ccccc21`: the inhibition was 7.23%.

For the compound `Cc1ccc(S(=O)(=O)N2CCN(C(=O)c3ccccc3-c3nc4ccccc4s3)CC2)c(C)c1`, the inhibition is 66.5% (active).

As for `Cc1ccc2[nH]cc(CCNC(=O)c3ccc([N+](=O)[O-])cc3)c2c1`, the inhibition is 5.19%.

Consider `Cc1cc(C)cc(Oc2nc3c(C)cccn3c(=O)c2/C=C(\C#N)C(=O)NC2CCS(=O)(=O)C2)c1` (stereo unspecified), for which the inhibition was 77.2% (active).

As for `COc1ccc(Cc2nnc(SCC(=O)c3cccc([N+](=O)[O-])c3)n2C)cc1`, the inhibition is 7.36%.

Turning to `CCN1C[C@@H]2[C@@H]3C(=O)N(Cc4ccccc4)C(=O)[C@@H]3[C@](Cc3ccccc3)(C(=O)OC)N2C1=NC1CCCCC1`, the inhibition is 4.73%.

On to `CC(C)(C)c1cnnn1-c1ccc([N+](=O)[O-])cc1`, for which the inhibition was -1.38%.

For `Cc1ccc(S(=O)(=O)N2CCN(C(=O)Cn3c(=O)cnc4ccccc43)CC2)c(C)c1`, the inhibition is -13.3%.

In the case of `CN1C(=O)/C(=C/c2ccco2)SC1=Nc1cccc(C(=O)O)c1`, the inhibition is 62.3% (active).

Regarding `Cc1ccc2nsnc2c1S(=O)(=O)N1CCCC1C(=O)O` (stereo unspecified), the inhibition was 19.9%.

Regarding `Cn1c(=O)c2sccc2n(Cc2ccc(Br)cc2)c1=O`, the inhibition was -7.24%.

On to `Cc1ccc(S(=O)(=O)/N=C(/Nc2ccccn2)c2ccc(Cl)cc2)cc1`, for which the inhibition was 70.7% (active).

For `c1ccc(CC2CCN(c3nc4ccccc4n4cnnc34)CC2)cc1`, the inhibition was -7.81%.

As to `NC(=O)c1ccc(Nc2ccc3c(c2)CCC3)c([N+](=O)[O-])c1`, the inhibition is 38.4%.

`O=C(Cc1cccs1)Nc1nnc(SCc2ccc(F)cc2)s1`: the inhibition is 0.35%.

For `Cc1ccc(C(=O)CN2C(=O)NC3(CCOc4ccccc43)C2=O)s1` (stereo unspecified), the inhibition was -5.1%.

Turning to `Cc1ccc(-c2cccc([C@H]3[C@@H]4C=CC[C@@H](C)[C@@H]4C(=O)N3Cc3ccccc3)c2)cc1`, the inhibition was -6.59%.

For `Cc1cc(NC(=O)CCS(=O)(=O)c2ccc(F)cc2)no1`, the inhibition is -7.97%.

`COCC(C)OC(=O)c1c(N)n(CCCN2CCOCC2)c2nc3ccccc3nc12` (stereo unspecified): the inhibition was -8.22%.

Consider `Cc1ccc(C)c(Cn2cnc3c(oc4ccccc43)c2=O)c1`, for which the inhibition is 29.7%.

Consider `CCOc1ccc(/C=C2\SC(=S)N(NC(=O)c3ccncc3)C2=O)cc1OC`, for which the inhibition is 18.7%.

With `COC(=O)C1=C(C(=O)OC)C2(OC1c1ccc(Br)cc1)C(=O)c1ccccc1C2=O` (stereo unspecified), the inhibition was 7.98%.

As for `Cc1c(C2=CCN(S(=O)(=O)c3ccc(Cl)cc3)CC2)c2ccccc2n1C`, the inhibition was 6.61%.

Take `COc1cccc(C2SCC(=O)N2c2cccc(C)c2)c1OC` (stereo unspecified): the inhibition is 3.87%.

For `Cc1ccc(N(Cc2ccc(C(=O)Nc3ccccc3C(=O)NCc3ccco3)cc2)S(C)(=O)=O)cc1C`, the inhibition was -0.75%.

In the case of `CCOc1ccccc1-c1cc(C(=O)N/N=C(\C)c2cccnc2)c2ccccc2n1`, the inhibition is -0.49%.

In the case of `CCc1ccc(N(CC(=O)Nc2sc3c(c2C(=O)OC)CCCC3)S(C)(=O)=O)cc1`, the inhibition is -5.8%.

For `Oc1ccc(C2Nc3cccc4cccc(c34)N2)cc1`, the inhibition is 56.2% (active).

As for `Cc1cccc(NC(=O)C2CCCN(C(=O)Nc3ccc(F)cc3)C2)c1C` (stereo unspecified), the inhibition was 25%.

For the compound `CCOc1ccc(-n2c(SCC(N)=O)nnc2-c2ccco2)cc1`, the inhibition is -5.91%.

For `CC(=O)c1cccc(OCC(=O)OCC(=O)Nc2cc(S(=O)(=O)N3CCCCC3)ccc2C)c1`, the inhibition was 38.5%.

As for `COc1ccc(CCNc2ncnc3c2nnn3Cc2ccccc2)cc1`, the inhibition was 56% (active).

As to `Cc1ccc(CNC(=O)C2CC(=O)N(C3CCCCCCC3)C2)cc1` (stereo unspecified), the inhibition was 93.8% (active).

On to `CCOC(=O)N1CCN(C(=O)CNC(=O)Cc2ccc(Cl)cc2)CC1`, for which the inhibition was 87.5% (active).

For `O=C(Nc1nc(-c2ccco2)c(-c2ccco2)s1)c1ccco1`, the inhibition is 8.21%.

On to `CC(CN1CCOCC1)OC(=O)c1ccc(Cl)cc1Cl` (stereo unspecified), for which the inhibition is 8.15%.

For the compound `CCc1cccc2c(C=C(C#N)C#N)cn(CC(=O)N3CCCCC3)c12`, the inhibition is 9.35%.

As for `COC(=O)c1cc(NC(=O)c2nn(C)c(=O)c3ccccc23)cc(C(=O)OC)c1`, the inhibition was 66.5% (active).

For `S=C(Nc1cccnc1)Nc1ccccn1`, the inhibition was 3.47%.

On to `COc1ccc(C(C)(C)C)cc1NC(=O)CCN1C(=O)C2CCCCC2C1=O` (stereo unspecified), for which the inhibition was 4.94%.

With `CCOc1ccc(C(=O)NC2CCN(CC(=O)NCc3cccs3)CC2)cc1`, the inhibition is 54.6% (active).

On to `CCOc1ccc(C(=O)NC2CCN(S(=O)(=O)CC)CC2)cc1`, for which the inhibition was 2.75%.

For the compound `Cc1noc(C)c1CSc1nnc2ccc3ccccc3n12`, the inhibition is -1.44%.

As for `O=C(Nc1ccccc1)N1CCN(C2c3ccccc3-c3ccccc32)CC1`, the inhibition was -3.43%.

On to `CC(C)Cn1c(N)c(C(=O)COC(=O)CN2C(=O)C3CC=CCC3C2=O)c(=O)n(C)c1=O` (stereo unspecified), for which the inhibition is 1.01%.

As for `CSCC[C@H](NC(=O)N1CCn2c1nc1ccccc12)C(=O)NC1CCCCC1`, the inhibition was -6.82%.

As to `CCOc1ccc(/C=N/OCC(=O)NCc2cccs2)cc1`, the inhibition is -13.4%.

With `Cc1ccc(Nc2ccc(C(N)=O)cc2[N+](=O)[O-])cc1`, the inhibition is 54.7% (active).

In the case of `O=C(CC12CC3CC(CC(C3)C1)C2)NCc1ccco1`, the inhibition is 5.06%.

On to `CCOC(=O)N1CCN(C(=O)C(C)NC(=O)c2ccco2)CC1` (stereo unspecified), for which the inhibition is 47.5%.

In the case of `NS(=O)(=O)c1ccc2nc(NC(=O)CS(=O)(=O)c3ccc(F)cc3)sc2c1`, the inhibition was 3.77%.

As for `Cn1cnnc1Sc1ccc(CN2CCN(C3CCCC3)C(CCO)C2)o1` (stereo unspecified), the inhibition is -10.1%.

Regarding `CCC(C)NC(=O)C1CCC(=O)N1Cc1ccc(C)cc1` (stereo unspecified), the inhibition was 3.49%.

With `O=C(CSc1nnc(COc2ccc(Cl)cc2)n1Cc1ccco1)N1CCNC1=O`, the inhibition was -11.3%.

In the case of `Cc1ccc(CN2C(=O)CCC2C(=O)NCCCN2CCCCC2C)cc1` (stereo unspecified), the inhibition is 102% (active).

Consider `CC(=O)c1c(C)[nH]c(C(=O)COC(=O)CCOc2ccc(C)cc2)c1C`, for which the inhibition was 5.24%.

Take `O=C1N(Cc2ccc3c(c2)OCO3)c2ccccc2C1(O)c1c[nH]c2ccccc12` (stereo unspecified): the inhibition was 2.95%.

Turning to `Cn1c(=O)c([N+](=O)[O-])c(Oc2ccccc2)c2ccccc21`, the inhibition is 54.9% (active).

In the case of `CC(=O)c1cccc(NC(=O)[C@@H](NC(N)=O)C(C)C)c1`, the inhibition is 15.6%.

As for `COc1ccc(S(=O)(=O)Nc2cccc3c2O[C@H](CN(C)S(=O)(=O)c2ccc(OC)cc2)[C@@H](C)CN([C@H](C)CO)C3=O)cc1`, the inhibition is -15.4%.

In the case of `CCc1ccc(NC(=O)Nc2ccncc2)cc1`, the inhibition is 0.23%.

`O=C(NC1=CC(=O)c2ccccc2C1=O)c1ccccc1`: the inhibition is 19.2%.

As to `N#CCSc1nn(-c2ccc(F)cc2)c(=S)s1`, the inhibition was 1.03%.

Turning to `NC(=O)C1CCN(C(=O)CC2C(=O)NCCN2Cc2cccc(Oc3ccccc3)c2)CC1` (stereo unspecified), the inhibition was 68.5% (active).

Turning to `Cc1ccc(Cl)cc1-c1ccc(/C=N/n2cnnc2)o1`, the inhibition is 63.3% (active).

For the compound `N#CCCN(C(=O)COC(=O)c1ccc(S(=O)(=O)N2CCCCCC2)cc1)c1ccccc1`, the inhibition was -3.59%.

On to `C=CCn1c(C(C)NC(=O)CC)nc2ccccc21` (stereo unspecified), for which the inhibition is -3.06%.

On to `CC(C)Nc1ncnc2c1nnn2Cc1ccccc1`, for which the inhibition was -0.65%.
